Measurements published in ChEMBL document CHEMBL4311941, “Development of Multifunctional Histone Deacetylase 6 Degraders with Potent Antimyeloma Activity” (J Med Chem, 2019).
The source made the active and inactive calls. The rule behind the calls is not given here.

Legend:
[1] = molecular target: T1, Protein cereblon/Protein deacetylase HDAC6 (Homo sapiens, UniProt Q9UBN7+Q96SW2); assay: Protac activity at CRBN/HDAC6 in human MM1S cells assessed as induction of alpha tubulin acetylation measured after 6 hrs by Western blot analysis; type: cell-based
[2] = molecular target: T2, Protein cereblon/Zinc finger protein Aiolos (Homo sapiens) (UniProt Q96SW2+Q9UKT9); assay: Protac activity at CRBN/IKZF3 in human MM1S cells assessed as IKZF3 degradation at 100 nM measured after 4 hrs by Western blot analysis; type: cell-based
How it was run: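 Time course in MM1S cells (1 × 10^6 cells per well, seeded overnight) under 100 nM degrader. Whole-cell RIPA lysates analysed by 7.5−12% SDS-PAGE and PVDF immunoblot. Primary antibody at 4 °C overnight, HRP secondary 1 h, ECL detection with densitometry.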

[3] = molecular target: Protein cereblon/Histone deacetylase 4 (Homo sapiens) (UniProt P56524+Q96SW2); assay: Protac activity at CRBN/HDAC4 in human MM1S cells assessed as HDAC4 degradation at 100 nM measured after 6 hrs in presence of proteasome inhibitor MG132 by Western blot analysis; type: cell-based
Histone deacetylase 1 = Histone deacetylase 1 (Homo sapiens, UniProt Q13547); assay: Inhibition of human N-terminal tagged human HDAC1 expressed in HEK293T/17 using Ac-Gly-Ala-[Ac-Lys]-AMC as substrate preincubated for 10 mins followed by substrate addition and measured after 15 mins by fluorescence assay
[4] = molecular target: T2, Protein cereblon/Zinc finger protein Aiolos (Homo sapiens); assay: Protac activity at CRBN/IKZF3 in human MM1S cells assessed as IKZF3 degradation at 100 nM measured after 6 hrs in presence of HDAC6 inhibitor Next-A by Western blot analysis; type: cell-based
How it was run: (§1)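 MM1S cells seeded at 1 × 10^6 per well overnight. Pretreated 1 h with pomalidomide, Next-A, MLN 4924 or DMSO, then given 100 nM degrader or DMSO for 6 h. Lysed in RIPA with protease inhibitors, 10−40 μg protein run on SDS-PAGE and transferred to PVDF. Blots probed for IKZF1/IKZF3, detected by ECL and quantified by densitometry.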

[5] = molecular target: T1, Protein cereblon/Protein deacetylase HDAC6; assay: Protac activity at CRBN/HDAC6 in human MM1S cells assessed as HDAC6 degradation at 100 nM measured after 6 hrs in presence of HDAC6 inhibitor Next-A by Western blot analysis; type: cell-based
[6] = molecular target: T1, Protein cereblon/Protein deacetylase HDAC6; assay: Protac activity at CRBN/HDAC6 in human MM1S cells assessed as HDAC6 degradation at 100 nM measured after 6 hrs in presence of proteasome inhibitor bortezomib by Western blot analysis; type: cell-based
[7] = molecular target: T1, Protein cereblon/Protein deacetylase HDAC6; assay: Protac activity at CRBN/HDAC6 in human MM1S cells assessed as HDAC6 degradation at 100 nM measured after 6 hrs in presence of proteasome inhibitor MG132 by Western blot analysis; type: cell-based
Histone deacetylase 11 = molecular target: T3, Histone deacetylase 11 (Homo sapiens, UniProt Q96DB2); assay: Inhibition of human N-terminal tagged human HDAC11 expressed in HEK293T/17 using Boc-[TFA-Lys]-AMC as substrate preincubated for 10 mins followed by substrate addition and measured after 60 mins by fluorescence assay
T3 sequence (Q96DB2 whole entry): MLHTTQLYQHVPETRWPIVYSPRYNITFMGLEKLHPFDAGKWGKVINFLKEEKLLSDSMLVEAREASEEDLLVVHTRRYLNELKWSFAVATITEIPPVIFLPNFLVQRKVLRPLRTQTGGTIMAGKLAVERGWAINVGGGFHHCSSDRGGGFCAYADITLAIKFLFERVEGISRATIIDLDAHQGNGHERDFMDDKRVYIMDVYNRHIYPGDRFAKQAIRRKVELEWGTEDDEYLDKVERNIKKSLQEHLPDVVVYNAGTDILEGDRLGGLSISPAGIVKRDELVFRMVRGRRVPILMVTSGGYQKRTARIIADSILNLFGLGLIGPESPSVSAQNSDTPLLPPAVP

Histone deacetylase 5 = Histone deacetylase 5 (Homo sapiens, UniProt Q9UQL6); assay: Inhibition of human N-terminal tagged human HDAC5 expressed in HEK293T/17 using Boc-[TFA-Lys]-AMC as substrate preincubated for 10 mins followed by substrate addition and measured after 60 mins by fluorescence assay
[8] = molecular target: T1, Protein cereblon/Protein deacetylase HDAC6; assay: Protac activity at CRBN/HDAC6 in human MM1S cells assessed as HDAC6 degradation measured after 6 hrs by ELISA relative to control; type: cell-based
How it was run: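 In-cell ELISA: MM1S cells (5 × 10^4 per well) seeded overnight, treated 6 h (dosed as 5× medium; 0.1 nM–1 μM or 10/100 nM). Fixed in 8% formaldehyde/TBS, permeabilized with 0.1% Triton X, peroxidase quenched with 1% H2O2, blocked in 5% BSA. Anti-HDAC6 rabbit mAb (1:1000, 2 h) then HRP secondary; TMB read as OD450 − OD570. Background wells lacked primary antibody. Signal normalized to Janus Green and to DMSO wells, n = 3. DC50/Dmax from three-parameter fit.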

MM1.S [9] = assay: Induction of apoptosis in human MM1S cells assessed as cleavage of PARP measured after 48 hrs by Western blot analysis; type: functional, cell-based
[10] = molecular target: T4, Cereblon/Ikaros (Homo sapiens) (UniProt Q96SW2+Q13422); assay: Protac activity at CRBN/IKZF1 in human MM1S cells assessed as IKZF1 degradation at 100 nM measured after 4 hrs by Western blot analysis; type: cell-based
MM1.S [11] = assay: Antiproliferative activity against human MM1S cells assessed as reduction in cell viability at 1 uM measured after 72 hrs by resazurin dye based assay; type: functional
[12] = molecular target: Protein cereblon/Histone deacetylase 1 (Homo sapiens) (UniProt Q13547+Q96SW2); assay: Protac activity at CRBN/HDAC1 in human MM1S cells assessed as HDAC1 degradation at 100 nM measured up to 8 hrs by Western blot analysis; type: cell-based
[13] = molecular target: T4, Cereblon/Ikaros (Homo sapiens); assay: Protac activity at CRBN/IKZF1 in human MM1S cells assessed as IKZF1 degradation at 100 nM measured after 6 hrs in presence of HDAC6 inhibitor Next-A by Western blot analysis; type: cell-based; how it was run: as §1

T1 sequence (Q96SW2 whole entry, looked up): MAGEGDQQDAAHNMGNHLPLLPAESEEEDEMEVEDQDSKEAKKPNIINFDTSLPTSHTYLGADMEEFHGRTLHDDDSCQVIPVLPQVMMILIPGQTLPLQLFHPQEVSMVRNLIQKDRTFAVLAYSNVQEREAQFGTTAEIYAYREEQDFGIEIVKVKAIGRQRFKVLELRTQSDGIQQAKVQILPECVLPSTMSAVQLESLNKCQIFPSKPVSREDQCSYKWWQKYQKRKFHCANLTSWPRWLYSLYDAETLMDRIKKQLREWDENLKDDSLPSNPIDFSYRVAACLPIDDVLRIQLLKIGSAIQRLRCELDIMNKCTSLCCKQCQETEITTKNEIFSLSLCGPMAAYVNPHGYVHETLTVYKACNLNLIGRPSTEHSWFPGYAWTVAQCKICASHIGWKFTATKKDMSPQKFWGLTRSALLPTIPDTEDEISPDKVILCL
T1 sequence (Q9UBN7 whole entry, looked up): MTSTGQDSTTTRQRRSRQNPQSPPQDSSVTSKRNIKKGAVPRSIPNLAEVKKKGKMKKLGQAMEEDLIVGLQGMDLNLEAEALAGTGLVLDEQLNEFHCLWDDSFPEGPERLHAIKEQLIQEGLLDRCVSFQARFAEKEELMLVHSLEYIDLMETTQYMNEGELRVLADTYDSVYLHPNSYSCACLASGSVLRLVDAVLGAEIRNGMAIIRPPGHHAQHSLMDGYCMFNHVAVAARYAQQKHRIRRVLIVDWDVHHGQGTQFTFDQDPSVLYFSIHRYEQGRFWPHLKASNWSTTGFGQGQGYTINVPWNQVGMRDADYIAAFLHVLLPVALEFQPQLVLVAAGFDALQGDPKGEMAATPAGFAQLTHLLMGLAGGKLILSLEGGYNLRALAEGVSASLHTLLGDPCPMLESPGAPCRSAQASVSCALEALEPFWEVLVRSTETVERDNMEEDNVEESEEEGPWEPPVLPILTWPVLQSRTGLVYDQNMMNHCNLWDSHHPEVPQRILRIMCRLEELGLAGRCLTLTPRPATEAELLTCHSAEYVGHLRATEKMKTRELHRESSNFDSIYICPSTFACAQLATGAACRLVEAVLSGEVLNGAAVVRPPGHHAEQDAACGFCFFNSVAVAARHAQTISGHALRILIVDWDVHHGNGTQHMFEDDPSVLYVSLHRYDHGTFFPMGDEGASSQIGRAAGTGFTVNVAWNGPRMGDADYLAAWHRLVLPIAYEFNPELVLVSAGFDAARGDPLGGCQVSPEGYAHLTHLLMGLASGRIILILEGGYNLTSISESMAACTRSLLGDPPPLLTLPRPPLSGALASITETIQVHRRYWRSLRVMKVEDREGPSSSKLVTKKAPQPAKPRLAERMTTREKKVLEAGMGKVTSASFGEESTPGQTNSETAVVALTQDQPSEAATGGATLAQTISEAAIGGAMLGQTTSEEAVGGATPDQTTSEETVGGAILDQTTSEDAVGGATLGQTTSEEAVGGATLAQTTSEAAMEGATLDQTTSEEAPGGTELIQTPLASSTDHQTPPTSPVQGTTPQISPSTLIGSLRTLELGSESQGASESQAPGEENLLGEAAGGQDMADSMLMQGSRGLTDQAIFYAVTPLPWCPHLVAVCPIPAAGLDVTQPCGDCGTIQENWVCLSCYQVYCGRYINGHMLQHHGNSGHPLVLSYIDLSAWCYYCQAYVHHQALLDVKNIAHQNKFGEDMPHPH
T2 sequence (Q96SW2 whole entry, looked up): as the sequence (Q96SW2 whole entry, looked up) above
T2 sequence (Q9UKT9 whole entry, looked up): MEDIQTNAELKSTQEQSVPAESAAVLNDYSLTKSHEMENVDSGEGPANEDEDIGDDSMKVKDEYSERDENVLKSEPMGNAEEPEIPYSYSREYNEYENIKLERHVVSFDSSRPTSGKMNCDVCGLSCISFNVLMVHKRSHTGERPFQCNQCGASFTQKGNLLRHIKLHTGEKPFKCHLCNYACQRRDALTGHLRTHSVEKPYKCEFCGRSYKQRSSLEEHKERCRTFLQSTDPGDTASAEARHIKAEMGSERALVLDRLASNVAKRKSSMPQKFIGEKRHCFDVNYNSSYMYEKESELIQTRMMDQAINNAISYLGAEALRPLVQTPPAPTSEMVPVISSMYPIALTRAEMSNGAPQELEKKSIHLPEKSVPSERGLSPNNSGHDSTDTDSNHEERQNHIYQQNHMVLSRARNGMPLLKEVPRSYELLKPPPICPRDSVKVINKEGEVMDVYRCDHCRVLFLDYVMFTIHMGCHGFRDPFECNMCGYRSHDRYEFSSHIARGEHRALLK
Chain of Protein cereblon/Histone deacetylase 1 (Homo sapiens) (Q13547 whole entry, looked up): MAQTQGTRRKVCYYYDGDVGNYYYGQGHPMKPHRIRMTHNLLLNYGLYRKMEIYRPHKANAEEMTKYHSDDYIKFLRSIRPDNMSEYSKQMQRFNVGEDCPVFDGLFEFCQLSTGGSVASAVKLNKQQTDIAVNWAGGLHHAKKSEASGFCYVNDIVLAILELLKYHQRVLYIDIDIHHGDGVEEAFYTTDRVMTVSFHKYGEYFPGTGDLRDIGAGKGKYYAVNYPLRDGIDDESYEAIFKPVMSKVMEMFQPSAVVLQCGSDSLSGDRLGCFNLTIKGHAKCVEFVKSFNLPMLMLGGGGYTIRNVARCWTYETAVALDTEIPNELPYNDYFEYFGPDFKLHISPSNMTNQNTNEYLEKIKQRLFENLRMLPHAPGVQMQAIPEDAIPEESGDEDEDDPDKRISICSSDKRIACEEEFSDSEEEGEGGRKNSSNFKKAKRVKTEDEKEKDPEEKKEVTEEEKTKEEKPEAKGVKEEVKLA
Chain of Protein cereblon/Histone deacetylase 1 (Homo sapiens) (Q96SW2 whole entry, looked up): as the sequence (Q96SW2 whole entry, looked up) above
Chain of Histone deacetylase 1 (Q13547 whole entry): as the sequence (Q13547 whole entry, looked up) above
Chain of Protein cereblon/Histone deacetylase 4 (Homo sapiens) (P56524 whole entry, looked up): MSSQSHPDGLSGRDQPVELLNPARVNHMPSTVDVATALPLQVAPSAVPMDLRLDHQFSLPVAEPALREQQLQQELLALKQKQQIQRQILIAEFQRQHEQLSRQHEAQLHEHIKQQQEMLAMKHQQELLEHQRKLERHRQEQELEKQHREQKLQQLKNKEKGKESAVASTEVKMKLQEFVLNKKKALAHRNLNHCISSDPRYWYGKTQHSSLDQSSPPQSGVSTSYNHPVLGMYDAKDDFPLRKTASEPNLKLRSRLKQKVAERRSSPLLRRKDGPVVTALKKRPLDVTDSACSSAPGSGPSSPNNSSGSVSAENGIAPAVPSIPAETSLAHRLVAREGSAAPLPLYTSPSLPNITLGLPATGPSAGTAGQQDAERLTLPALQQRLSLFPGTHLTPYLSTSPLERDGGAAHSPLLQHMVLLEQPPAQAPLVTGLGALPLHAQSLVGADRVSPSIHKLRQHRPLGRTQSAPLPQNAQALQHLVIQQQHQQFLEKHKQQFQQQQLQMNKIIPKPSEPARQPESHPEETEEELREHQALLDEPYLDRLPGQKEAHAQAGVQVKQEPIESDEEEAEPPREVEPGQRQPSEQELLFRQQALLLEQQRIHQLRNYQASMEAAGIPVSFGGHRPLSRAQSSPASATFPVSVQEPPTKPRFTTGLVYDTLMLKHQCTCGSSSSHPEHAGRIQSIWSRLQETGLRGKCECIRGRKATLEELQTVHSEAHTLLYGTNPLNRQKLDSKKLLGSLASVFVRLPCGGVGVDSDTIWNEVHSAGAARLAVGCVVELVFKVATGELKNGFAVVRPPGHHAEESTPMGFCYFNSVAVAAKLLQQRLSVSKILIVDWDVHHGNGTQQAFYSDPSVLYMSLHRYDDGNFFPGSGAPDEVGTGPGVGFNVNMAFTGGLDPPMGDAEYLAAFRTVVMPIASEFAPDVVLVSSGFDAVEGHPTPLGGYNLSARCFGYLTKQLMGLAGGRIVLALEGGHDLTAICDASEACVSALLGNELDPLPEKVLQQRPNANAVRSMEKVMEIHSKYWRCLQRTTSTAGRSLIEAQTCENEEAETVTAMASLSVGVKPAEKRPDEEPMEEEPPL
Chain of Protein cereblon/Histone deacetylase 4 (Homo sapiens) (Q96SW2 whole entry, looked up): as the sequence (Q96SW2 whole entry, looked up) above
Chain of Histone deacetylase 5 (Q9UQL6 whole entry): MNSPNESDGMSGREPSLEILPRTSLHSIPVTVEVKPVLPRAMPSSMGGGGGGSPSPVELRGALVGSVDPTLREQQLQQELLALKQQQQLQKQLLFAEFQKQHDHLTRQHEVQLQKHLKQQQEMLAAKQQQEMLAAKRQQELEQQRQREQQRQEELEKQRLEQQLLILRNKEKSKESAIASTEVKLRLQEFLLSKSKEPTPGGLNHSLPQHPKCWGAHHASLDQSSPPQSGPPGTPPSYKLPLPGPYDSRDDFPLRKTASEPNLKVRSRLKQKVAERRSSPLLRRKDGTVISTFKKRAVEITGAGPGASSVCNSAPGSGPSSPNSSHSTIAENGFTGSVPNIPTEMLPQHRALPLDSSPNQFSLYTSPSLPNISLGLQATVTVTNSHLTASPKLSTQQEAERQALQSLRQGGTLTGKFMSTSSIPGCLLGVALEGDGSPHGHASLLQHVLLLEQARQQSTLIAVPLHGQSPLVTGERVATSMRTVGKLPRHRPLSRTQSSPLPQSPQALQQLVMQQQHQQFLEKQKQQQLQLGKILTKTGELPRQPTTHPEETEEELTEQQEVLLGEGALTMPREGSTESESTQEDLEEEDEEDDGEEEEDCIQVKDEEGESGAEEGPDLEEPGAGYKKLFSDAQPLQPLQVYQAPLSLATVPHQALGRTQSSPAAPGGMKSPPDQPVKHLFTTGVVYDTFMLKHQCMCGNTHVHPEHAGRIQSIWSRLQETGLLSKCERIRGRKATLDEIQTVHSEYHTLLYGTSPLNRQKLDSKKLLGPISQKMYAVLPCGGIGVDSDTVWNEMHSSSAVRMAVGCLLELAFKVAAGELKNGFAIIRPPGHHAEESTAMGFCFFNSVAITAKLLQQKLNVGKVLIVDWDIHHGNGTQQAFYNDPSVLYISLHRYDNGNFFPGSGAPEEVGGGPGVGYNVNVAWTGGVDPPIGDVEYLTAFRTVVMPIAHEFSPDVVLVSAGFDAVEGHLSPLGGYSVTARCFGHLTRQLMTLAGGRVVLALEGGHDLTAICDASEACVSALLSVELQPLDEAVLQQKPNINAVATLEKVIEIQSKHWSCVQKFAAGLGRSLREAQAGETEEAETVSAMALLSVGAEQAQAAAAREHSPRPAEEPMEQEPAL

CCCCN(Cc1ccc(C(=O)NO)cc1)C(=O)Nc1ccc(OCCCCCn2cc(CNc3cccc4c3C(=O)N(C3CCC(=O)NC3=O)C4=O)nn2)cc1 (stereo unspecified)
Activity [1]: Dose-dependent effect
Activity [2]: Active
Activity [3]: inactive
IC50 (Histone deacetylase 1): 0.3 to 30 µM
Activity [4]: Active
Activity [5]: inactive
Activity [6]: inactive
Activity [7]: inactive
IC50 (Histone deacetylase 11): 0.3 to 30 µM
IC50 (Histone deacetylase 5): 0.3 to 30 µM
%max [8]: 86.3%
Activity (MM1.S [9]): Dose-dependent effect
Activity [10]: Active
Activity (MM1.S [11]): Active
Activity [12]: inactive
Activity [13]: Active
